In general, IC50 refers to the concentration that inhibits the measured activity by half. The term half-life denotes the time needed for the level to fall by half in the phase considered. One may read the TGI as the reduction of tumour growth relative to the control group.

These results are taken from ChEMBL document CHEMBL4431315, “Jatrophane Diterpenoids as Modulators of P-Glycoprotein-Dependent Multidrug Resistance (MDR): Advances of Structure-Activity Relationships and Discovery of Promising MDR Reversal Agents” (J Med Chem, 2016).

The test system of one series is NCI/ADR-RES. The series is described as follows: Intrinsic cytotoxicity against human MCF7/ADR cells assessed as inhibition of cell proliferation after 48 hrs by MTT assay. It counts as cell-based. In outline: (§1)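 Seeded at 5 × 10^3 cells/well with graded compound levels, DMSO as negative control, 48 h. MTT added for 4 h, formazan dissolved in DMSO, OD read at 570 nm (reference 630 nm). IC50 by nonlinear regression; triplicate samples.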
In general terms: Formazan colour is commonly taken as a measure of viable cells.

For series [1], the system named is HepG2. Put plainly: Cytotoxicity against adriamycin-resistant human HepG2 cells assessed as inhibition of cell proliferation after 48 hrs by MTT assay. The conditions noted are these: HepG2, 48 h. In kind it is functional, cell-based. In outline:
as §1

Series [2] deals with T1, ATP-dependent translocase ABCB1 (Homo sapiens, UniProt P08183). Put plainly: Inhibition of P-gp mediated efflux in adriamycin-resistant human HepG2 cells assessed as intracellular rhodamine-123 accumulation at 10 uM incubated in dark condition for 90 mins by flow cytometry relative to control. It counts as cell-based. In outline: (§2)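 HepG2/ADR cells seeded at 5 × 10^5/well and given compound plus 10 μM Rho123 in the dark at 37 °C for 90 min. Cells washed twice in ice-cold PBS, resuspended in PBS, read by flow cytometry in FL1 (Em 525 nm). Fold of control = (treated fluorescence − background)/(Rho123-only fluorescence − background).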

Series [3] in a line: Cytotoxicity against HLF cells assessed as inhibition of cell proliferation after 48 hrs by MTT assay. It counts as cell-based. The conditions noted are these: Homo sapiens. In outline: as §1
Series [4] can be described thus: Metabolic stability in Sprague-Dawley rat liver microsomes assessed as rate constant at 100 uM by HPLC-UV analysis. It counts as ADME, Microsome. In outline:
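Rat liver microsomes at 1 mg protein/mL final, compound at 100 μM final (from a 10 mM CH3CN stock), in 100 mM PBS with 3.0 mM MgCl2 and 1.0 mM NADPH, pH 7.4, 37 °C. Sampled at 0 to 180 min and stopped with ice-cold CH3CN. Control run without NADPH. Centrifuged supernatants analysed by HPLC-UV; three independent experiments in triplicate.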
For orientation: Microsomes from liver hold many membrane-bound enzymes, among them those of drug oxidation.

In series [5] the target is T1, ATP-dependent translocase ABCB1. Put plainly: Inhibition of P-gp mediated efflux in adriamycin-resistant human HepG2 cells assessed as intracellular rhodamine-123 accumulation at 1 uM incubated in dark condition for 90 mins by flow cytometry. In kind it is cell-based. In outline: as §2
On the technique in general: Flow cytometry measures light scatter and fluorescence of single cells or particles in a stream.

Series [6] shares this target. The series is described as follows: Inhibition of P-gp mediated efflux in adriamycin-resistant human HepG2 cells assessed as intracellular rhodamine-123 accumulation at 2 uM incubated in dark condition for 90 mins by flow cytometry relative to control. It counts as cell-based. The method in brief: as §2
For series [7] the target is unchanged. The series is described as follows: Inhibition of P-gp mediated efflux in adriamycin-resistant human HepG2 cells assessed as intracellular rhodamine-123 accumulation at 0.125 uM incubated in dark condition for 90 mins by flow cytometry relative to control. In kind it is cell-based. In outline: as §2
Series [8] in a line: Half life in Sprague-Dawley rat liver microsomes at 100 uM by HPLC-UV analysis. In kind it is ADME, Microsome.
For series [9], the system named is HepG2. Put plainly: Multidrug resistance reversal activity in adriamycin-resistant human HepG2 cells xenografted in nude BALB/c mouse assessed as increase in mouse survival at 10 mg/kg, ip administered 2 hrs prior to ADR dosing at 5 mg/kg, ip on day 0/3/6 measured every day during compound dosing. It counts as functional, organism-based. In outline: (§3)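 Female BALB/c nude mice, 5 weeks old, implanted s.c. in the right flank with 1 × 10^7 HepG2/ADR cells. At about 60 mm3, randomized into groups of seven and dosed ip on days 0, 3, 6: compound 10 mg/kg given 2 h before ADR 5 mg/kg. Controls got saline with 0.5% DMSO and 5% Kolliphor HS 15. Tumor size and body weight measured daily; survival tracked. IR from mean tumor weights; Student's t test, P < 0.05.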

Series [10] concerns HepG2. The series is described as follows: Multidrug resistance reversal activity in adriamycin-resistant human HepG2 cells xenografted in nude BALB/c mouse assessed as tumor growth inhibition at 10 mg/kg, ip administered 2 hrs prior to ADR dosing at 5 mg/kg, ip on day 0/3/6 measured every day during compound dosing. In kind it is functional. In outline: as §3

Structures are written as SMILES. The source made the active and inactive calls.

T1 sequence (P08183 whole entry): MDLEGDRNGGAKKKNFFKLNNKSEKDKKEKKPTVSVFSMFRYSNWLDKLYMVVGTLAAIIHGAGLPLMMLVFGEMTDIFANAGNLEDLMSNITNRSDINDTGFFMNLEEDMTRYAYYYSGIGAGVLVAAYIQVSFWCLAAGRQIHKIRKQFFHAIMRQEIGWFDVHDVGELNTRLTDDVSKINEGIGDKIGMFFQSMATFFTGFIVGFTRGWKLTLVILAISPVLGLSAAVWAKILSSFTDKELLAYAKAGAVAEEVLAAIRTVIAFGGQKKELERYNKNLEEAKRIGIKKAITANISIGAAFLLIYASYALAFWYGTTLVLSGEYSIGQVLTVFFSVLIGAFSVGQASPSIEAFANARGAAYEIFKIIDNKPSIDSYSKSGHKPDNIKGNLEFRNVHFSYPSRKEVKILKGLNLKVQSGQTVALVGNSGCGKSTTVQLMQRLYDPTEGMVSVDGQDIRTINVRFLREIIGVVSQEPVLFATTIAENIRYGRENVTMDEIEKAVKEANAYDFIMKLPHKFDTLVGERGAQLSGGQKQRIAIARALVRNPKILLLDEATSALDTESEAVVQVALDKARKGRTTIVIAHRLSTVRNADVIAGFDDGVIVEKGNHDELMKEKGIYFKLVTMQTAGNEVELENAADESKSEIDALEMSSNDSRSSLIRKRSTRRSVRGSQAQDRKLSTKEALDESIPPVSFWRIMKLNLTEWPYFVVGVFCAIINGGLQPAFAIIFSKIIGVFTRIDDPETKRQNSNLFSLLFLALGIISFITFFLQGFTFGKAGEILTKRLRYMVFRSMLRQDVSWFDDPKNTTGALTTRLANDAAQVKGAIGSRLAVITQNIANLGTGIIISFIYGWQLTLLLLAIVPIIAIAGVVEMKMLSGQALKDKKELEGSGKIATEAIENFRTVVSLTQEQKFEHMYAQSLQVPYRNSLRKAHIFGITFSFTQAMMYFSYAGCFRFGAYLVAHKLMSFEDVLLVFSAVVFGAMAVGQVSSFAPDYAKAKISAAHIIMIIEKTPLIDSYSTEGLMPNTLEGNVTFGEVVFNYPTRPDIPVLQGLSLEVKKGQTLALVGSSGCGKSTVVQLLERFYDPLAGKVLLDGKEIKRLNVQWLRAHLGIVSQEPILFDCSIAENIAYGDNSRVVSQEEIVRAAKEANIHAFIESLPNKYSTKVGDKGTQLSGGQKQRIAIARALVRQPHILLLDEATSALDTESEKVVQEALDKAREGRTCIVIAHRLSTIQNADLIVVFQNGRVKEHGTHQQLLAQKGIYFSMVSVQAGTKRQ

Consider `CC(=O)O[C@@H]1C[C@@H](OC(=O)c2ccccc2)/C(C)=C/[C@H]2[C@@H](OC(=O)c3ccccc3)[C@@H](C)[C@H](OC(C)=O)[C@]2(OC(C)=O)C(=O)[C@](C)(O)/C=C/C1(C)C`, for which the IC50 is greater than 150 µM in the series with NCI/ADR-RES, greater than 150 µM in the series with HepG2 [1] and greater than 100 µM in series [3]. In addition, the INH result in series [2] is on record as “Active”.
With `COc1cc2c(cc1OC)CN(CCc1ccc(NC(=O)c3cc(OC)c(OC)cc3NC(=O)c3cnc4ccccc4c3)cc1)CC2`, the k el at 100 µM in series [4] is 5.5e-05 s⁻¹. For the same molecule, the INH result is “Not Active” in series [5] and “Active” in [2]. In addition, the half-maximal inhibitory concentration (IC50) in the series with NCI/ADR-RES is 13.1 µM; in the series with HepG2 [1] it was 37.2 µM; in [3], 16.7 µM. The FC in [6] amounted to 2.97; in series [7] it was 1.04. Moreover, the half-life at 100 µM in series [8] was 3.5 h.
`CC(=O)O/C1=C(\C)[C@@H](O)[C@H]2[C@@H](OC(=O)c3ccccc3)[C@@H](C)[C@H](OC(=O)c3ccccc3)[C@]2(OC(C)=O)[C@H](OC(C)=O)/C(C)=C/CC(C)(C)[C@H](OC(C)=O)[C@H]1OC(C)=O`: the INH entry in series [5] and in series [2] was “Active” in each case. Moreover, the half-inhibitory concentration (IC50) with NCI/ADR-RES and in the series on HepG2 [1] was greater than 150 µM in each case. Besides, the FC turned out to be 2.78 in [6] and 1.37 in series [7].
Regarding `CC(=O)O[C@@H]1C[C@@H](OC(=O)c2ccccc2)/C(C)=C/[C@H]2[C@@H](OC(=O)c3ccccc3)[C@@H](C)[C@H](O)[C@]2(OC(C)=O)[C@H](O)[C@](C)(O)CCC1(C)C`, the k el at 100 µM in [4] is 1.33e-05 s⁻¹. In addition, the outcome in the series with HepG2 [9] was Active. For the same molecule, the INH entry in series [5] and in series [2] was “Active” throughout. Also, the values for the IC50 (with NCI/ADR-RES; with HepG2 [1]; in series [3]) were greater than 150 µM, greater than 150 µM and greater than 100 µM, respectively. Also, the FC in series [6] worked out at 2.74; in series [7], 1.34. In addition, in the series with HepG2 [10], the TGI is on record as 62.89%. This molecule came in with a half-life at 100 µM in [8] of 14.4 h.
With `C[C@]12CC[C@H]3[C@@H](CCC4=CC(=O)CC[C@@]43C)[C@@H]1CC[C@@H]2O` [TESTOSTERONE], the k el at 100 µM in series [4] is 0.00444 s⁻¹.
Regarding `CC(=O)O[C@@H]1C[C@@H](OC(=O)c2ccccc2)/C(C)=C/[C@H]2[C@@H](OC(=O)c3ccccc3)[C@@H](C)[C@H](OS(=O)(=O)c3ccc(C)cc3)[C@]2(OC(C)=O)[C@H](O)[C@](C)(O)/C=C/C1(C)C`, the IC50 in the series with NCI/ADR-RES is greater than 150 µM; in the series on HepG2 [1], greater than 150 µM; in [3], greater than 100 µM. In addition, in [2], the INH result is listed as “Active”.
On to `CC(=O)O[C@@H]1C[C@@H](OC(=O)c2ccccc2)/C(C)=C/[C@H]2[C@@H](OC(=O)c3ccccc3)[C@@H](C)[C@H](O)[C@]2(OC(C)=O)[C@H](O)[C@](C)(O)/C=C/C1(C)C`, for which the INH result in series [5] and in [2] was “Active” in each case. Further, the IC50 in the series on NCI/ADR-RES and with HepG2 [1] was greater than 150 µM in each case. In addition, the FC in series [6] is 2.8; in [7] it was 1.32.
For `COc1ccc(CCN(C)CCCC(C#N)(c2ccc(OC)c(OC)c2)C(C)C)cc1OC` (configuration not stated), the k el at 100 µM in [4] was 0.000392 s⁻¹.
